From article PMC9407455 (Proceedings of the National Academy of Sciences of the …, 2022)

Test system: HeLa cell–derived xenografts
Assay: Xenograft tumor assay
Format: in vivo, mice
Conditions: iJMJD6 25 mg/kg or JQ1 50 mg/kg alone or in combination, i.p. every other day
How it was run: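 Female BALB/c nude mice inoculated with HeLa cells, randomized, and injected i.p. every other day with DMSO or test compound at indicated doses. Tumour growth curves and endpoint tumour weights recorded (mean ±SEM); tumour lysates immunoblotted.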

SMILES: Cc1sc2c(c1C)C(c1ccc(Cl)cc1)=N[C@@H](CC(=O)OC(C)(C)C)c1nnc(C)n1-2 [JQ1]
- tumor suppressive effect: readily seen
